# An excerpt weighted towards active compounds, which were near 12% of everything screened.
# MT stabilize HCS: microtubule stabilization, imaging screen; 200,000 tested, 0.83% active; % tubulin-high responders, % at 10 µM; HeLa tubulin immunostaining HCS, 24 h; share of cells brighter than vehicle mean+2SD;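 active means plate Z-score above 3 for both tubulin-high and condensed-nucleus cell shares, with cell loss under 80%, at 10 µM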;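 further: anti alpha tubulin signal scored within the nucleus-defined area of each cell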
# Lmaj promast: Leishmania major promastigote growth inhibition. Leishmania major promastigotes, resazurin fluorescence viability. inhibition, % at 10 µM. 200,000 tested, 9% active. AID 1063; in the data active means inhibition above about 50%;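 further: promastigotes grown with compound for 44 hours at 28 °C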
# Dynein transport: dynein cargo transport inhibition; AID 1381; 3617.4 mouse cells, GR-EGFP nuclear translocation imaging; test concentration mostly 20 µM; stimulated with dexamethasone, 1 µM; hits give low values; z-score, hits read low; 220,000 tested, 0.47% active;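 active means plate z-score of nuclear minus cytoplasmic receptor signal below a set negative limit, without overly bright fluorescence or cell loss, cut at about -3.5 in these data, passing the limit was not always enough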;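 further: z-score of nuclear minus cytoplasmic ring GR-EGFP intensity difference per well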
#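 Buffer or medium: tetracycline-free induction medium containing charcoal-stripped FBS / Reagent: dexamethasone agonist, 1.0 µM final, for 30 min / Technique: automated 10x imaging of fixed Hoechst-stained cells / Times: induction 48 h, compound 1 h, agonist 30 min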
# Autophagy HCS: alters autophagy in cells; MEF GFP-LC3 puncta imaging; test concentration mostly 10 µM; calls only at 10 µM (by protocol); 190,000 tested, 0.98% active;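 active means percentage of spot-positive cells more than 3 SD above its plate mean, without a fluorescence outlier flag or 80% toxicity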;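 further: spot-positive cell cutoff set from DMSO-treated cells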
# bCat nuc transl: beta-catenin nuclear translocation modulation. HeLa beta-catenin nuclear translocation, immunofluorescence imaging. nuclear translocation activity, % at 5 µM. 190,000 tested, 0.3% active;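 active means nuclear translocation activity above 50% at 5 µM, with a well cell count of 50 or more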;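 further: per-cell ratio of nuclear to cytoplasmic median beta-catenin stain intensity; plate controls were DMSO negative control for no effect and GSK-3 inhibitor IX positive control for full effect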
#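 Test system: human HeLa cells, native beta-catenin. Compound dosing: 5 µM primary single dose, 0.1% DMSO, 0.02–20 µM confirmation series. Incubation: compound exposure 24 h at 37°C. Detection: beta-catenin immunostaining with DAPI counterstain, 20x imaging, 6 fields/well. Read-out basis: Nuclear/cytoplasmic beta-catenin signal ratio, % activation.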
# CHOP inhibitor: blocks CHOP induction under ER stress. CHO-K1 CHOP-promoter luciferase, tunicamycin-induced, 15-18 h. inhibition, % at 10 µM. 220,000 tested, 3.8% active. AID 2732;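 active means compounds that reduced the stress-induced luciferase reporter signal by more than about 70% of percent inhibition, limit read from the data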;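 further: 0% = tunicamycin plus vehicle and 100% = wells without tunicamycin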
# An asterisk follows results filed as active; i = inactive; nt = no result given; + = active, no number.
SMILES,MT stabilize HCS,Lmaj promast,Dynein transport,Autophagy HCS,bCat nuc transl,CHOP inhibitor
Clc1ccccc1CN(Cc1ccccc1)C(c1cccs1)c1nnnn1C1CCCC1 (stereo not given),2,60*,-0.42,i,3,18
CCOc1cc(/C=C2/C(=N)N3OC(C)=CC3=NC2=O)ccc1OCCOc1ccccc1,3,1,1.5,i,nt,92*
O=C(Nc1ccc(Cl)cc1)N(Cc1nc2ccccc2c(=O)[nH]1)Cc1cccs1,2,85*,0.43,i,0,52
CCOc1cc(CNc2ccc3c(c2)OCCO3)cc(Br)c1OCC,13,7,0.7,i,120*,-3
O=C(NCc1cccs1)C1CCCN1C(=O)Nc1cccc(Cl)c1 (stereo not given),4,34,0.45,i,1,-4
CCOc1cccc(/C=N/NC(=S)Nc2cc(S(=O)(=O)N3CCOCC3)ccc2N2CCOCC2)c1O,2,85*,0.37,i,-1,30
COc1cc(SC)ccc1C(=O)N1CCN(c2ccccc2OC)CC1,23*,0,0.33,i,50*,1
CCCCCc1cc(=O)oc2c(C(CCN3CCCC3)c3ccc(N(C)C)cc3)c(OC)cc(OC)c12 (stereo not given),nt,nt,-5.3,nt,5,43
COc1cccc(CN2CCN(Cc3cc4ccccc4[nH]3)CC2CCO)c1 (stereo not given),nt,nt,0.66,nt,0,0
C/C(=N\NC(=O)COc1ccccc1-c1ccccc1)c1ccccn1,8,100*,-0.51,i,-1,37
CN(C)CCCN(Cc1ccccc1)C(=S)Nc1ccc(OC(F)F)cc1,5,99*,0.13,i,-1,-2
CCCCN(Cc1cc2cccc(C)c2[nH]c1=O)S(C)(=O)=O,nt,nt,-0.11,nt,0,13
N#Cc1sc2nc(-c3cccs3)cc(-c3ccc(Cl)cc3)c2c1N,14,2,1.7,+,1,-16
O=C1CC(c2ccccc2)CC2=C1C=Nc1ccccc1N2 (stereo not given),21*,22,-1.5,i,4,4
c1ccc(-c2ccccc2OCCCN2CCCCCC2)cc1,6,98*,-0.92,i,7,11
COC(=O)N/N=C(\CCC(=O)O)c1cccs1,nt,nt,0.97,nt,-1,18
C=CCOc1c(Cl)cc(C2NC(=O)NC(C)=C2C(=O)OC)cc1Cl (stereo not given),23*,9,0.54,i,0,45
COc1ccc(S(=O)(=O)c2cnc3ccc(OC)cc3c2N2CCC3(CC2)OCCO3)cc1,5,5,-0.73,i,-1,-1
Cc1ccc(S(=O)(=O)NCC(=O)NCC(=O)OCC(=O)N2CC(=O)Nc3ccccc32)cc1C,2,-11,-0.46,i,-3,4
Cc1ccsc1/C=N/N1CCN(c2ccccc2)CC1,2,53*,1.3,i,3,-46
CCOC(=O)c1[nH]c2ccc(OC)cc2c1NC(=S)N1CCN(c2ccccn2)CC1,4,54*,0.89,i,-1,-10
O=C(OCC(=O)N1CCN(S(=O)(=O)c2ccc(Cl)cc2)CC1)c1ccc([N+](=O)[O-])o1,2,57*,-0.51,i,-4,-19
Cc1oc(C(C)(C)C)cc1C(=O)Nc1cccc(/C=C/C(=O)O)c1,2,-4,-0.91,i,3,1
NNc1nc(-c2ccccc2)cc(-c2ccccc2O)n1,2,89*,1.5,i,nt,40
CCCCn1c(=N)n(CC(O)c2ccccc2)c2ccccc21 (stereo not given),nt,nt,2.1,nt,0,-15
SMILES,MT stabilize HCS,Lmaj promast,Dynein transport,Autophagy HCS,bCat nuc transl,CHOP inhibitor
Cc1cc(N2CCCC2)ccc1/C=C1/C(=O)N(C)C(=S)N1C,25*,5,-1,i,20,42
CCN(CC)S(=O)(=O)c1cccc(C(=O)NCCCn2ccnc2)c1,nt,nt,0.54,nt,1,15
Cc1ccc(NCCC(=O)c2cccs2)cc1,3,72*,1.1,i,-2,-30
O=C(c1ccccc1)c1cc2c(cc1[N+](=O)[O-])OCCO2,2,-4,0.94,i,0,-16
CC(C)(C)NCC(O)COc1c(F)cc(Br)cc1F (stereo not given),2,-20,-0.86,i,0,23
COCCSc1nnc(NC(=O)c2ccc([N+](=O)[O-])cc2)s1,2,0,-1.2,i,nt,-11
Cc1ccccc1Cn1nc(C)c(NC(=O)/C=C/c2cnn(C)c2)c1C,2,17,0.54,i,nt,-4
COc1ccccc1N1CCN(C(=O)c2ccc(NS(=O)(=O)c3ccc(C)cc3)cc2)CC1,1,19,-0.74,i,-3,15
COCc1ccc(O)c2ncccc12,2,100*,0.24,i,nt,82*
Cc1ccc(S(=O)(=O)Oc2ccccc2/C=N/N=C(N)N)cc1,2,74*,-0.14,i,0,58
NC(=O)N/N=C\c1cc(Br)ccc1O,4,-12,-0.97,i,-2,37
CCOC(=O)C1(Cc2cccc(Cl)c2)CCCN(C(=O)c2cccc(C)n2)C1 (stereo not given),1,-2,0.43,i,2,-2
COC(=O)c1sccc1NC(=S)N1CCCCC1,1,2,-1.6,i,-1,4
COc1cc([N+](=O)[O-])cc(/C=N/NC(=O)Cn2nccc2C)c1O,nt,nt,-0.6,nt,1,8
C/C=C/c1ccc(OCC(=O)O)c(OC)c1,nt,nt,0.51,nt,-2,5
O=C1CC(c2ccccc2)CN1C(=O)c1cccc([N+](=O)[O-])c1 (stereo not given),4,-11,0.055,i,1,46
Cc1ccc(-c2cc(C(=O)N/N=C/c3c[nH]c4ccccc34)[nH]n2)cc1,17*,28,1,i,12,0
Cc1ccc(NC(=O)c2cc(-c3cccc(O)c3)on2)cc1C,4,11,-0.52,nt,0,86*
C=CCOc1ccccc1CN1CCC(CO)(CCOc2ccccc2)CC1,3,22,-0.22,i,5,17
CC(=O)C(Cc1cccc(F)c1)(Cc1cccc(F)c1)C(C)=O,6,-9,-0.56,i,-4,33
COc1ccc(-n2c(Cc3cccn3C)nnc2SCC(=O)N2CCCc3ccccc32)cc1,5,63*,0.72,i,2,22
CCc1ccc2c(c1)C(c1ccncc1)=NNC(c1ccccc1)=N2,3,55*,-0.63,i,0,8
CCCSc1nnc(-c2cccc(S(=O)(=O)N(C)C)c2)n1-c1cc(OC)ccc1OC,2,53*,-0.7,i,0,-26
